Values after ≈ are worked out from the molar mass of the structure shown.
Tests used:
Assay type in all cases: functional
Homo sapiens [1] = species on record: Homo sapiens; experiment: Potency relative to flurbiprofen in inhibiting collagen-induced platelet aggregation in human platelet-rich plasma (PRP)
How it was run: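 Ratio of activity to flurbiprofen, the internal standard run alongside each day. The IC50 was approximate, from 1/2 log concentration intervals, for collagen-induced aggregation in human PRP. PRP came from citrated blood (200g, 10 min, 10 °C), with platelets adjusted to 3×10^5/mm³ using autologous PPP (2000g, 10 min, 10 °C).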

Homo sapiens [2] = species on record: Homo sapiens; experiment: In vitro inhibition of collagen-induced platelet aggregation in human platelet-rich plasma (PRP)
How it was run: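 Citrated human blood spun at 200g, 10 min, 10 °C to give PRP. A further spin at 2000g, 10 min, 10 °C gave PPP, used to adjust the platelet count to 3×10^5/mm³. Collagen triggered aggregation. Approximate IC50 was read from 1/2 log steps of drug concentration. Flurbiprofen served as internal standard for day-to-day variation in platelet sensitivity.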

Homo sapiens [3] = species on record: Homo sapiens; experiment: Percent inhibition of collagen-induced Platelet aggregation in human platelet-rich plasma (PRP) at a concentration of 0.032 ug/mL
Homo sapiens [4] = species on record: Homo sapiens; experiment: Percent inhibition of collagen-induced Platelet aggregation in human platelet-rich plasma (PRP) at a concentration of 0.01 ug/mL
Homo sapiens [5] = species on record: Homo sapiens; experiment: Percent inhibition of collagen-induced Platelet aggregation in human platelet-rich plasma (PRP) at a concentration of 0.001 ug/mL

| Compound | IC50 (Homo sapiens [2]) [µg/mL] | Relative potency (Homo sapiens [1]) | inhibition at 0.032 µg/mL (Homo sapiens [3]) [%] | inhibition at 0.01 µg/mL (Homo sapiens [4]) [%] | inhibition at 0.001 µg/mL (Homo sapiens [5]) [%] |
| --- | --- | --- | --- | --- | --- |
| c1ccc(-c2nnsc2-c2ccc3c(c2)OCO3)cc1 | 3.2 (≈ 11.3 µM) | 0.03 |  |  |  |
| CC(=O)Oc1ccccc1C(=O)O [ASPIRIN] |  | 0.01 |  |  |  |
| CN(C)c1ccc(-c2nnsc2-c2ccc(N(C)C)cc2)cc1 | 0.01 (≈ 0.0308 µM) | 10 |  |  |  |
| COc1ccc(-c2nnsc2-c2ccc(OC)cc2)cc1 | 0.001 (≈ 0.00335 µM) | 100 | 55.4 | 90 | 32.4 |
| COc1ccc(-c2nnsc2-c2ccccc2)cc1 | 0.01 (≈ 0.0373 µM) | 10 |  |  |  |
| COc1ccc(-c2nnsc2-c2cccs2)cc1 | 1 (≈ 3.64 µM) | 0.1 |  |  |  |
| c1ccc(-c2csnn2)cc1 | 3.2 (≈ 19.7 µM) | 0.03 |  |  |  |
| Oc1ccc(-c2nnsc2-c2ccc(O)cc2)cc1 | 3.2 (≈ 11.8 µM) | 0.03 |  |  |  |
| COc1ccc(-c2snnc2-c2ccco2)cc1 | 0.032 (≈ 0.124 µM) | 3.1 |  |  |  |
| Cl.Cl.Nc1ccc(-c2nnsc2-c2ccc(N)cc2)cc1 | 3.2 | 0.03 |  |  |  |
| COc1ccc(-c2snnc2-c2ccccc2)cc1 | 0.003 (≈ 0.0112 µM) | 31.3 | 50 | 56.8 | 32.4 |
| COc1ccc(-c2snnc2-c2ccc(OC)cc2OC)cc1 | 0.032 (≈ 0.0974 µM) | 3.1 |  |  |  |
| c1csc(-c2nnsc2-c2cccs2)c1 | 3.2 (≈ 12.8 µM) | 0.03 |  |  |  |

Continued, in another order:

| IC50 (Homo sapiens [2]) [µg/mL] | Compound | Relative potency (Homo sapiens [1]) | inhibition at 0.032 µg/mL (Homo sapiens [3]) [%] | inhibition at 0.01 µg/mL (Homo sapiens [4]) [%] | inhibition at 0.001 µg/mL (Homo sapiens [5]) [%] |
| --- | --- | --- | --- | --- | --- |
| 0.032 (≈ 0.102 µM) | COc1ccc(-c2snnc2-c2ccc(SC)cc2)cc1 | 3.1 |  |  |  |
| 3.2 (≈ 19.7 µM) | c1ccc(-c2cnns2)cc1 | 0.03 |  |  |  |
| 3.2 (≈ 13.4 µM) | c1ccc(-c2nnsc2-c2ccccc2)cc1 | 0.03 |  |  |  |
| 3.2 (≈ 16.6 µM) | COc1ccc(-c2csnn2)cc1 | 0.03 |  |  |  |
| 3.2 (≈ 9.86 µM) | CCNc1ccc(-c2nnsc2-c2ccc(NCC)cc2)cc1 | 0.03 |  |  |  |
